Data set [1] addresses Histone deacetylase (Homo sapiens) (UniProt Q13547+O15379+Q9UBN7+Q92769+Q9UQL6+Q8WUI4+Q9BY41+Q96DB2+P56524+Q9UKV0+Q969S8). Description: Inhibition of HDAC in human U937 cells at 50 uM after 15 mins by Western blotting. The note with it: U-937. Format: cell-based. On the technique in general: Immunoblotting shows a protein as a band on a membrane.
Data set [2] relates to U-937. Description: Induction of granulocytic differentiation in human U937 after […] using propidium iodide staining by FACS analysis. The class given is functional, cell-based.
In data set [3] the test system is U-937. The data set is described as follows: Inhibition of histone acetyltransferase in human U937 cells assessed as increase of histone H3 acetylation level at 50 uM after 15 mins by Western blotting. Format: cell-based. Summed up:
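U937 cells treated at 50 µM. Histones prepared by Triton extraction buffer lysis, then overnight 0.2 M HCl extraction at 4 °C, Bradford quantitation. Immunoblot with pan-acetyl-H3 antibody (1:1000), Ponceau Red staining as loading check.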

Data set [4] concerns the target Histone acetyltransferase KAT2B (Homo sapiens) (UniProt Q92831). The data set is described as follows: Increase of human recombinant KAT2B acetylation activity using histone H4 peptide as substrate at 50 uM after 2 hrs. Summed up: (§1)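 Human PCAF (200 ng) in KAT buffer with 10 µg histone H4 peptide (aa 2–24), 20 µM acetyl-CoA with 0.5 µCi/mL [3H]-acetyl-CoA, and compound at 50 µM final, 2 h at 37 °C. Spotted on P81 paper in triplicate, washed with TCA then acetone, scintillation counted. Activity given as % of untreated control (100%).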

Another data set deals with MCF7. The data set is described as follows: Inhibition of histone acetyltransferase in human MCF7 cells assessed as increase of alpha-tubulin acetylation level at 15 and 30 uM after 15 mins by Western blotting.
For data set [5], the system named is U-937. The data set is described as follows: Cell cycle arrest in human U937 cells assessed as accumulation at S phase at 25 uM after 30 hrs using propidium iodide staining by flow cytometry. Format: functional, cell-based. Summed up:
(§2)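 U937 cells kept at 200,000 cells/mL, 37 °C, 5% CO2, treated 30 h at 50 or 25 µM. Phase distribution by flow cytometry. Three independent experiments, mean ± SD.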
(In general: A flow cytometer gives signals particle by particle.)

The target of data set [6] is CREB-binding protein (Homo sapiens) (UniProt Q92793). The data set is described as follows: Inhibition of human recombinant KAT3A expressed in Escherichia coli BL21 using histone H4 peptide as substrate at 50 uM after 2 hrs relative to control. Summed up:
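Recombinant CBP fragment (aa 1098–1877) from E. coli BL21, affinity purified. Spotted on P81 paper in triplicate, washed with TCA/acetone, scintillation DPM compared with negative control, expressed as %.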

Data set [7] relates to U-937. Description: Induction of apoptosis in human U937 cells at 25 uM after 30 hrs using annexin V/propidium iodide double-staining by FACS analysis. The class given is functional, cell-based. Summed up: (§3)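 U937 cells at 200,000 cells/mL, 37 °C, 5% CO2, exposed 30 h at 50 or 25 µM. Dose–response runs used 5–200 µM, with IC50 taken as the concentration giving 50% apoptosis. Annexin V/propidium iodide double staining, apoptotic subpopulations counted by FACS. Three independent experiments, mean ± SD.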

The target of data set [8] is Histone acetyltransferase KAT2B (Homo sapiens) (UniProt Q92831). Description: Inhibition of human recombinant KAT2B using histone H4 peptide as substrate at 50 uM after 2 hrs. Summed up: as §1
Chain of Histone acetyltransferase KAT2B (Homo sapiens) (Q92831 whole entry, looked up, the tested form may be a part): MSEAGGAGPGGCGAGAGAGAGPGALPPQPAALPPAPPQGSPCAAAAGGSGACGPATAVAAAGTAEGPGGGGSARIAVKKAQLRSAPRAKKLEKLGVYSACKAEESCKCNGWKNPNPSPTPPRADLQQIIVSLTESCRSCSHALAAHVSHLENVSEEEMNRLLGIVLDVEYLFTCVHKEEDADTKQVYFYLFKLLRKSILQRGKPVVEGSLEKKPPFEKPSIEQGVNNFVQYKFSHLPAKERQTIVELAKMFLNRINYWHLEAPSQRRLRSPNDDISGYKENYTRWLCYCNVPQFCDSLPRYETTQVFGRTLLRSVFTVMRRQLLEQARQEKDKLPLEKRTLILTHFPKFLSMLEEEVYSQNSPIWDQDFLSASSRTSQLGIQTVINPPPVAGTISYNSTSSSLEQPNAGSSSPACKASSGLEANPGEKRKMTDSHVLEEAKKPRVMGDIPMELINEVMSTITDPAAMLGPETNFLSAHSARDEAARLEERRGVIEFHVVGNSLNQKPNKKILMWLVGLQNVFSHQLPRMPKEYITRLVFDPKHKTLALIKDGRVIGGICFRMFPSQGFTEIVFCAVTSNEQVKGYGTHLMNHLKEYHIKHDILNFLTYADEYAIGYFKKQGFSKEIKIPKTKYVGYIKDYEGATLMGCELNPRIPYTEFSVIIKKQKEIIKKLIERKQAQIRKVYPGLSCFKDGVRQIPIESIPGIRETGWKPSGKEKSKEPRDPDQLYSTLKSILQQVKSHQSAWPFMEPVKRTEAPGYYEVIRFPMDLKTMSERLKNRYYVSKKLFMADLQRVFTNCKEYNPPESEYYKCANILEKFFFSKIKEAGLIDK
In data set [9] the target is Histone acetyltransferase p300 (Homo sapiens) (UniProt Q09472). Description: Binding affinity to immobilized His6-tagged human full-length KAT3B expressed in Sf9 cells by surface plasmon resonance assay.
Data set [10] concerns U-937. Description: Cell cycle arrest in human U937 cells assessed as accumulation at S phase at 50 uM after 30 hrs using propidium iodide staining by flow cytometry. The class given is functional, cell-based. Summed up:
as §2

Data set [11] deals with U-937. Description: Inhibition of histone acetyltransferase in human U937 cells assessed as inhibition of acetylation of histone H3 at K18 at 50 uM after 24 hrs by Western blotting. Format: cell-based. Summed up:
(§4)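 U937 cells treated 24 h at 50 µM. Acid-extracted histones (Triton buffer lysis, then 0.2 M HCl overnight at 4 °C) immunoblotted with site-specific antibodies (H3K9/K14/K18/K56ac, H4K5/K8/K16ac, pan-acetyl H4; 1:1000). Loading checked by Ponceau Red staining, or by histone H1 for pan-acetyl H4.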

The next data set concerns the target Albumin (Bos taurus, UniProt P02769). The data set is described as follows: Binding affinity to bovine serum albumin by surface plasmon resonance assay. The note with it: cattle.
Data set [12] concerns U-937. Description: Inhibition of histone acetyltransferase in human U937 cells assessed as inhibition of acetylation of histone H3 at K9 at 50 uM after 24 hrs by Western blotting. Format: cell-based. Summed up:
as §4

For data set [13], the system named is U-937. The data set is described as follows: Inhibition of histone acetyltransferase in human U937 cells assessed as inhibition of acetylation of histone H4 at K5 at 50 uM after 24 hrs by Western blotting. The class given is cell-based. Summed up: as §4
Data set [14] relates to U-937. Description: Induction of apoptosis in human U937 cells at 50 uM after 30 hrs using annexin V/propidium iodide double-staining by FACS analysis. Format: functional. Summed up:
as §3

For data set [15], the system named is U-937. Description: Inhibition of histone acetyltransferase in human U937 cells assessed as inhibition of acetylation of histone H4 at K8 at 50 uM after 24 hrs by Western blotting. The class given is cell-based. Summed up: as §4
Data set [16] deals with U-937. The data set is described as follows: Inhibition of histone acetyltransferase in human U937 cells assessed as inhibition of acetylation of histone H3 at K56 at 50 uM after 24 hrs by Western blotting. The class given is cell-based. Summed up: as §4
Data set [17] addresses Histone acetyltransferase p300 (Homo sapiens) (UniProt Q09472). The data set is described as follows: Binding affinity to His6-tagged immobilized human KAT3B catalytic domain expressed in Sf9 cells by surface plasmon resonance assay. On the technique in general: SPR reads the build-up and loss of mass on a sensor chip optically.
For data set [18], the system named is U-937. Description: Inhibition of histone acetyltransferase in human U937 cells assessed as inhibition of acetylation of histone H3 at K14 at 50 uM after 24 hrs by Western blotting. Format: cell-based. Summed up: as §4
Data set [19] relates to U-937. The data set is described as follows: Inhibition of histone acetyltransferase in human U937 cells assessed as inhibition of acetylation of histone H4 at K16 at 50 uM after 24 hrs by Western blotting. Format: cell-based. Summed up: as §4
Data set [20] relates to U-937. The data set is described as follows: Induction of apoptosis in human U937 cells after 30 hrs using annexin V/propidium iodide double-staining by FACS analysis. The class given is functional, cell-based. The note with it: U-937, 30 h. Summed up:
as §3

pIC50: −log10 of the molar value. Calls of active or inactive are those of the source. The calls are words filed in the database; no cut-off is given here.

Chain of CREB-binding protein (Homo sapiens) (Q92793 2-2442 limits assumed): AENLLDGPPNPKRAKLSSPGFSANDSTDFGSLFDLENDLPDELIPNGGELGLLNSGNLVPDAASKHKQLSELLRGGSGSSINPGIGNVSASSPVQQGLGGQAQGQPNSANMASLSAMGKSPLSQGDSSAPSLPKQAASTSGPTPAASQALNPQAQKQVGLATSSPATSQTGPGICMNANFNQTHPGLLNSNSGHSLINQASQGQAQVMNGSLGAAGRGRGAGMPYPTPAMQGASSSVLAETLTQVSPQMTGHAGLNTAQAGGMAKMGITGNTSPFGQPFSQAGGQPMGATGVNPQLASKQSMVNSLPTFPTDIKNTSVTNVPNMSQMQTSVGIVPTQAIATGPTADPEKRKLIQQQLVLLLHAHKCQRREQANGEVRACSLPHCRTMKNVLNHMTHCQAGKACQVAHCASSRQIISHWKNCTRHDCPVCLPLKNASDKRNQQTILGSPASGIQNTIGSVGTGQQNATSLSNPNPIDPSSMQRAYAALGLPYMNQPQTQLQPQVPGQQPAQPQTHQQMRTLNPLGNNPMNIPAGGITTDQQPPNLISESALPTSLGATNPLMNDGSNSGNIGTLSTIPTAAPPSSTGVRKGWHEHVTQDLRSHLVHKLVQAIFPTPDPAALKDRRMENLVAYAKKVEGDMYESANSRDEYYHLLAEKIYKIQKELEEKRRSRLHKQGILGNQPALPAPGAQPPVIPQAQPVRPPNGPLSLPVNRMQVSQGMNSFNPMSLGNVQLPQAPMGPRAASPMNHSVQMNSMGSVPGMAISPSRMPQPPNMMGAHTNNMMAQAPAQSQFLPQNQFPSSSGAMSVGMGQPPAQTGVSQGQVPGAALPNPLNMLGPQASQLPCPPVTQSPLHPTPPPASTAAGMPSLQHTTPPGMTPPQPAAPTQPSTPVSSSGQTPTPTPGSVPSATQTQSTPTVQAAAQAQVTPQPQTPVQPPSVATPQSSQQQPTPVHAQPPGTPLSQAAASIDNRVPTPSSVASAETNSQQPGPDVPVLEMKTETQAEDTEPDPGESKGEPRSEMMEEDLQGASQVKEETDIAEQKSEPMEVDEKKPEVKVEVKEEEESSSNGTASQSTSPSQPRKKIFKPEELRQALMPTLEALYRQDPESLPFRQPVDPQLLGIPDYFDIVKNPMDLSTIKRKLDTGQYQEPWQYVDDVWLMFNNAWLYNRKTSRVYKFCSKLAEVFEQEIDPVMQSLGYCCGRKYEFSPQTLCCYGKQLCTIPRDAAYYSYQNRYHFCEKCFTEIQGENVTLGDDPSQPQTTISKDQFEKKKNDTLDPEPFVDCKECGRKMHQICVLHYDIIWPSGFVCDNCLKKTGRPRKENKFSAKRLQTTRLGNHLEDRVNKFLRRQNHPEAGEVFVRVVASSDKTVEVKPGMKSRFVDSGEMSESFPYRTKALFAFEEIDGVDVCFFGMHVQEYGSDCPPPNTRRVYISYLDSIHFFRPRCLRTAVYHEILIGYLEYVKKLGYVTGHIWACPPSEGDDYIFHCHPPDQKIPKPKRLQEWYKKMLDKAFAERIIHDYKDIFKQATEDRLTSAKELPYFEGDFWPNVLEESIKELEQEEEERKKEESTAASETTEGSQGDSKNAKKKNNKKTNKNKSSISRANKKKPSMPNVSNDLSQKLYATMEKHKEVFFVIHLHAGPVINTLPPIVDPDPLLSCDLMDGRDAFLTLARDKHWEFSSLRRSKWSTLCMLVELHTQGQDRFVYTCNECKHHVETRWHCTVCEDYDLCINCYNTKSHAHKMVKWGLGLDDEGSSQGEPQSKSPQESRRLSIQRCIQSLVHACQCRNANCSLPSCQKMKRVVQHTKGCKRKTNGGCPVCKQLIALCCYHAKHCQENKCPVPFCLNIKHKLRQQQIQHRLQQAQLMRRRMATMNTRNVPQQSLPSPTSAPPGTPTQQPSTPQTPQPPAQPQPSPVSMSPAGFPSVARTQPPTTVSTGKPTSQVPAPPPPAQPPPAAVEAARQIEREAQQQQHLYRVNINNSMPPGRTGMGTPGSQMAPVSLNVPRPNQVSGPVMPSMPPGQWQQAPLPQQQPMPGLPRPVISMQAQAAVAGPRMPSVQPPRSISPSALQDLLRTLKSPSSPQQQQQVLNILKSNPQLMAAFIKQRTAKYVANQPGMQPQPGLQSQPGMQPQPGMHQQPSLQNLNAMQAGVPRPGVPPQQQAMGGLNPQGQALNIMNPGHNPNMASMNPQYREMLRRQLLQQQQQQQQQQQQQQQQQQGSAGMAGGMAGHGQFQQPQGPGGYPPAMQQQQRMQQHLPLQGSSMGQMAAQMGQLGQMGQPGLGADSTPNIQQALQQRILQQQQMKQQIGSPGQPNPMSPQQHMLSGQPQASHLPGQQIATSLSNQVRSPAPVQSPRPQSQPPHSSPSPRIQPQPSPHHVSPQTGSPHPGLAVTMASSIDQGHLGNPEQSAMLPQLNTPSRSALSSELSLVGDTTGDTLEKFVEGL
Chain of Albumin (P02769 whole entry): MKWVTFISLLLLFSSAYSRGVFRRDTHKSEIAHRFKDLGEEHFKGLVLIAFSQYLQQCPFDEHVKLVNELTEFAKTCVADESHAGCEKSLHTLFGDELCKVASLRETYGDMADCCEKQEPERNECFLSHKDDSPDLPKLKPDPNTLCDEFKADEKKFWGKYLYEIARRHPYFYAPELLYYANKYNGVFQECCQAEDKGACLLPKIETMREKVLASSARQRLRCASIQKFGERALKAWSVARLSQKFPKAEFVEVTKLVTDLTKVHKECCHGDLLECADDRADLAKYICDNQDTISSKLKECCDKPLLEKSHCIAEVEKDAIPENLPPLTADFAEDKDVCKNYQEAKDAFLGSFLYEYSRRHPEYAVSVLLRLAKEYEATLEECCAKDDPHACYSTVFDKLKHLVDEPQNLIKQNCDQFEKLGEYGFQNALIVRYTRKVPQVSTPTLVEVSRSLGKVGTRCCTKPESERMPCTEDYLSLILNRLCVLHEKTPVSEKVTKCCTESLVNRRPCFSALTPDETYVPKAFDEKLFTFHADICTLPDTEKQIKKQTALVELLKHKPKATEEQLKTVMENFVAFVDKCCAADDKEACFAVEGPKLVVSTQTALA

The term inhibition denotes the share of the control response that was lost under treatment. As to `CCCCCCCCCCCCCCC(O)=C(C(=O)OCC)C(=O)OCC`, the inhibition entry (in data set [1]; in the data set with U-937 [3]; in the data set with MCF7) was “inactive” in each case. Further, the outcome with U-937 [2], with U-937 [5] and in the data set with U-937 [7] was inactive. In addition, the outcome in data set [4] was Active. For the same compound, the inhibition in [6] is 52%.
`CCCCCCCCCCCCCCC(Cl)=C(C(=O)OCC)C(=O)OCC`: the inhibition entry (in data set [1]; with U-937 [3]; in the data set with MCF7) was “inactive” in each case. The result in the data set on U-937 [2], in the data set on U-937 [5] and in the data set on U-937 [7] was inactive. For the same compound, the result in data set [4] was Active. In data set [6], the inhibition entry was “Active”.
`CCCCCCCCCCCCCC(C(=O)OCC)C(=O)OCC`: the inhibition entry (in data set [1]; in the data set with U-937 [3]; in the data set with MCF7) was “inactive” in each case. Also, the outcome in the data set with U-937 [2], in the data set on U-937 [5] and in the data set on U-937 [7] was inactive. In addition, the inhibition entry in [8] and in [6] was “Active” throughout.
For `CCCCCCCCCCCCCCC(C(=O)OCC)C(=O)OCC`, the inhibition entry (in data set [1]; in the data set with U-937 [3]; with MCF7) was “inactive” each time. Also, the result in the data set with U-937 [2], in the data set on U-937 [5] and in the data set with U-937 [7] was inactive. The inhibition entry in data set [6] is “Active”.
On to `CCCCCCCCCCCCCCC=C(C(C)=O)C(C)=O`, for which the Activity entry is “Dose-dependent effect” in data set [9] and “Not Active” at Albumin. Further, the outcome (in the data set with U-937 [2]; in data set [17]) was inactive. In addition, the outcome in the data set on U-937 [10] and in the data set on U-937 [14] was Active. Moreover, the inhibition entry (in data set [8]; in the data set with U-937 [3]; in the data set with U-937 [12]; in the data set on U-937 [18]) was “Active” in each case. The inhibition entry in the data set on U-937 [11], with U-937 [13], with U-937 [15], with MCF7, in the data set with U-937 [16] and in the data set with U-937 [19] was “inactive” throughout. For the same compound, the inhibition in data set [6] was determined as 79%.
For the compound `CCCCCCCCCCCCCCCCC(O)=C(C(=O)OCC)C(=O)OCC`, the inhibition result (in data set [1]; in the data set on U-937 [3]; in the data set with MCF7) was “inactive” in each case. Further, the outcome in the data set on U-937 [2], in the data set on U-937 [5] and in the data set with U-937 [7] was inactive. In addition, in [6], the inhibition entry was “Active”.
In the case of `CCCCCCCCCCCCCCC(N)=C(C(=O)OCC)C(=O)OCC`, the outcome in the data set on U-937 [2], in the data set with U-937 [5] and with U-937 [7] was inactive.
As to `CCCCCCCCCCCCC=C(C(=O)OCC)C(=O)OCC`, the outcome with U-937 [2], in the data set with U-937 [5] and with U-937 [7] was inactive. Further, the inhibition result (in data set [8]; in the data set with U-937 [11]; in the data set with U-937 [12]) was “Active” in each case. Besides, the inhibition entry (in the data set with U-937 [13]; with U-937 [15]; with U-937 [16]; in the data set with U-937 [18]; in data set [6]; with U-937 [19]) was “inactive” each time.
The pIC50 is −log10 of the IC50, conventionally taken in molar units. A lower pIC50 goes with a large IC50. Take `CCCCCCCCCCC=C(C(=O)OCC)C(=O)OCC`: the Activity entry in data set [9] was “Dose-dependent effect”; at Albumin, “Not Active”; with U-937 [14] it was 25.4%. In addition, the outcome (in the data set on U-937 [2]; in data set [17]) was inactive. Further, in the data set on U-937 [10], the outcome was Active. Besides, the pIC50 in the data set with U-937 [20] was 3.81. In addition, the inhibition entry (in [8]; with U-937 [11]; in the data set on U-937 [3]; in the data set with U-937 [12]; in the data set with U-937 [13]; with U-937 [16]) was “Active” throughout. Also, the inhibition result (in the data set with U-937 [18]; in data set [6]; in the data set on U-937 [19]) was “Active” each time. For the same compound, the inhibition entry with U-937 [15] and in the data set on MCF7 was “inactive” throughout.
On to `CCCCCCCCCCCCCCCC1C(=O)OC(C)(C)OC1=O`, for which the inhibition entry (in data set [1]; in the data set on U-937 [3]; with MCF7) was “inactive” throughout. The outcome in the data set on U-937 [2], with U-937 [5] and in the data set on U-937 [7] was inactive. The inhibition entry in data set [8] and in [6] was “Active” throughout.
Regarding `C=CC/C=C\C/C=C\CCCCCCCc1cccc(O)c1C(=O)O`, in data set [6], the inhibition was determined as 62%.
As for `CCCCCCCCCCCCCCC=C1C(=O)OC(C)(C)OC1=O`, the inhibition entry (in data set [1]; in the data set on U-937 [3]; with MCF7) was “inactive” throughout. In addition, the result with U-937 [2], in the data set on U-937 [5] and with U-937 [7] was inactive. The inhibition entry in data set [8] and in [6] was “Active” each time.
For the compound `CCCCCCCCCCCCCCC(C)=C(C(=O)OCC)C(=O)OCC`, the inhibition entry (in [1]; in the data set on U-937 [3]; with MCF7) was “inactive” throughout. For the same compound, the outcome in the data set with U-937 [2], in the data set with U-937 [5] and in the data set on U-937 [7] was inactive. Also, in [6], the inhibition result is “Active”.
Consider `CCCCCCCCCCCCCC(C)=C(C(=O)OCC)C(=O)OCC`, for which the inhibition entry (in data set [1]; in the data set with U-937 [3]; in the data set on MCF7) was “inactive” each time. For the same compound, the outcome with U-937 [2], in the data set with U-937 [5] and with U-937 [7] was inactive. The inhibition entry in [6] was “Active”.
As for `CCCCCCCCCCCCCCCC(C(=O)OCC)C(=O)OCC`, the inhibition result (in [1]; in the data set on U-937 [3]; in the data set with MCF7) was “inactive” each time. For the same compound, the result with U-937 [2], in the data set with U-937 [5] and in the data set with U-937 [7] was inactive. Moreover, the inhibition result in data set [6] was “Active”.

These data come from ChEMBL document CHEMBL1795294, “Modulation of the activity of histone acetyltransferases by long chain alkylidenemalonates (LoCAMs)” (Bioorg Med Chem, 2011).
